Values after ≈ are worked out from the molar mass of the structure shown. Active and inactive are the calls of the source. The rule behind the calls is not given here.
Legend:
[1] = tested on: Blood; test: Inhibition of LPS-stimulated TNFalpha production in human Whole blood; format: functional, tissue-based
[2] = Oral bioavailability in rat at 1 mg/kg; format: ADME, organism-based; conditions: in vivo
In short: (§1)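 Rat pharmacokinetics: 1 mg/kg given IV (n = 2) or orally (n = 1); clearance derived from the IV arm.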

[3] = Half life in rat at 1 mg/kg, iv; format: ADME, organism-based; parameters: dose 1 mg/kg, route intravenous; conditions: in vivo; in short: as §1
[4] = Clearance in rat at 1 mg/kg, iv; format: ADME, organism-based; parameters: dose 1 mg/kg, route intravenous; conditions: in vivo; in short: as §1
[5] = target: T1, Inhibitor of nuclear factor kappa-B kinase subunit alpha (Homo sapiens, UniProt O15111); test: Inhibition of IKK1 in presence of 1 uM ATP
T1 sequence (O15111 whole entry): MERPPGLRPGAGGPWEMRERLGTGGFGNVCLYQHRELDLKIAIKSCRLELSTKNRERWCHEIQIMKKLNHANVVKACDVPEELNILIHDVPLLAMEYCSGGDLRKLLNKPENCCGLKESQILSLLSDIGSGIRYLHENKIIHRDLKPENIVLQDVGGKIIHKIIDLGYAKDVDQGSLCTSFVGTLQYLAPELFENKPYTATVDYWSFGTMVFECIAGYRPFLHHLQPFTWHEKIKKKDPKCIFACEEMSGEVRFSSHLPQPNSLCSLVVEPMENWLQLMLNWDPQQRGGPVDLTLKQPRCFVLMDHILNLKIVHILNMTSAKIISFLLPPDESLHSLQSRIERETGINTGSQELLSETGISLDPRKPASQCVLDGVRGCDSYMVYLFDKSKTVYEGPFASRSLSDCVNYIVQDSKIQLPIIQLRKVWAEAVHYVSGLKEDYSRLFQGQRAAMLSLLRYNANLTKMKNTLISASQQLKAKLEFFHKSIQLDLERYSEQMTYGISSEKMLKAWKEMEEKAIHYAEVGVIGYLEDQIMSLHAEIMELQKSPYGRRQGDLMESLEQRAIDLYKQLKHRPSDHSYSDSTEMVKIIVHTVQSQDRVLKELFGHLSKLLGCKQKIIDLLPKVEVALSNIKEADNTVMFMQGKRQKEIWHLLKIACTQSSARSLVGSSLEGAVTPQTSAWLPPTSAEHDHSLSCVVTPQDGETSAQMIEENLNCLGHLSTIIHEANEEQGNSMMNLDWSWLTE

[6] = target: T2, Inhibitor of nuclear factor kappa-B kinase subunit beta (Homo sapiens, UniProt O14920); test: Inhibition of IKK2 in presence of 1 uM ATP
T2 sequence (O14920 whole entry): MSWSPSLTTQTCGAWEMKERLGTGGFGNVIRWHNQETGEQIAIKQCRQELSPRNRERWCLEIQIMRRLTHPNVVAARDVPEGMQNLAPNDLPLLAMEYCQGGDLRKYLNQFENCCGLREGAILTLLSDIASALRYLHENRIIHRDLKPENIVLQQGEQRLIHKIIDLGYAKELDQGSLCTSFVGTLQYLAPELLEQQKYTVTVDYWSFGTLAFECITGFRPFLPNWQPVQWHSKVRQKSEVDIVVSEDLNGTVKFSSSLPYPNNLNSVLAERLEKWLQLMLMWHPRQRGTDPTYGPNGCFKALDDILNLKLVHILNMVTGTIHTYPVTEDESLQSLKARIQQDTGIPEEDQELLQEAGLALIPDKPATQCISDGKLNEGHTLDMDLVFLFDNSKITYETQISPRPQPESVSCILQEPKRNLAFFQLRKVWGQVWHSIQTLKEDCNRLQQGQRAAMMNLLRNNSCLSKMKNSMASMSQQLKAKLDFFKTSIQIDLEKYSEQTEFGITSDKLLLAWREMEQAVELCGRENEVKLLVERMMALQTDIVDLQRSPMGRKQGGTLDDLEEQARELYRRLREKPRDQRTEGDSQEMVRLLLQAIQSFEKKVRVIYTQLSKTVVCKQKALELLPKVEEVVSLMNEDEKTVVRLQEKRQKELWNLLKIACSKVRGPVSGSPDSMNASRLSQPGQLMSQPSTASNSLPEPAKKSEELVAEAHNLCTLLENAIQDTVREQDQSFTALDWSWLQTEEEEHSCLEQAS

[7] = tested on: Rattus norvegicus; test: Antiinflammatory activity in po dosed Lewis rat assessed as inhibition of LPS-induced neutrophil lung infiltration compound administered 30 mins before LPS challenge relative to vehicle-treated control; format: functional
In short: (§2)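 Male Lewis rats (n = 4 per group, vehicle included) dosed orally at 10, 30 and 100 µmol/kg in 2% DMSO/0.5% methylcellulose with NaOH, 30 min before 20 min exposure to aerosolized 0.1 mg/ml E. coli 026:B6 LPS. Neutrophils in BAL fluid counted 4 h post-LPS by differential (Diff-Quick) and haemocytometer counts. Results given as % inhibition versus vehicle, ED50 derived; ANOVA with Dunnett's test.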

[8] = Plasma protein binding in human; format: ADME, cell-free; conditions: read-out: PPB (converted)
[9] = Aqueous solubility of the compound; format: physicochemical; conditions: aqueous solution
[10] = tested on: Hepatocyte; test: Intrinsic clearance in rat hepatocytes; format: ADME, cell-based, Liver
[11] = target: Voltage-gated inwardly rectifying potassium channel KCNH2 (Homo sapiens, UniProt Q12809); test: Inhibition of human ERG
[12] = Plasma protein binding in rat; format: ADME, cell-free; conditions: read-out: PPB (converted)
[13] = target: T3, Cytochrome P450 1A2 (Homo sapiens, UniProt P05177); test: inhibition of CYP1A2; format: ADME
T3 sequence (P05177 whole entry): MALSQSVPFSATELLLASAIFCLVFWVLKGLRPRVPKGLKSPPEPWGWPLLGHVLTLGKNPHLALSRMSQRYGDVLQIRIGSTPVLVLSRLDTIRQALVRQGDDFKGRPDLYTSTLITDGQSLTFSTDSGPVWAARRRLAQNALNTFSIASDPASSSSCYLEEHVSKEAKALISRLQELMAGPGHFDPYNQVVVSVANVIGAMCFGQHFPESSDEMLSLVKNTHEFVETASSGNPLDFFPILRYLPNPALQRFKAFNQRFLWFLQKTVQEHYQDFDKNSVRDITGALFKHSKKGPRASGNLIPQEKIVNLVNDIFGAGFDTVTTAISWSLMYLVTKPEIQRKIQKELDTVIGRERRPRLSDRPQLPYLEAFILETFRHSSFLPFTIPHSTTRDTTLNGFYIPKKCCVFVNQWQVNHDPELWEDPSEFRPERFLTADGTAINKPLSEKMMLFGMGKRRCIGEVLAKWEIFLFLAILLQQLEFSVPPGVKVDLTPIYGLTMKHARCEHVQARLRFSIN

[14] = tested on: Hepatocyte; test: Intrinsic clearance in human hepatocytes; format: ADME, cell-based, Liver
[15] = target: Cytochrome P450 2D6 (Homo sapiens, UniProt P10635); test: inhibition of CYP2D6; format: ADME
[16] = target: Cytochrome P450 2C9 (Homo sapiens, UniProt P11712); test: inhibition of CYP2C9; format: ADME
[17] = target: Cytochrome P450 3A4 (Homo sapiens, UniProt P08684); test: inhibition of CYP3A4; format: ADME
[18] = Volume of distribution in rat; format: ADME, organism-based; conditions: in vivo; in short: as §1
[19] = target: T2, Inhibitor of nuclear factor kappa-B kinase subunit beta; test: Inhibition of IKK2 in human A549 cells assessed as inhibition of TNFalpha-induced NFKB activation; format: cell-based
[20] = tested on: Blood; test: Inhibition of LPS-stimulated TNFalpha production in rat Whole blood; format: functional, tissue-based
[21] = Fraction unbound in human plasma; format: ADME, cell-free
[22] = tested on: Rattus norvegicus; test: Antiinflammatory activity in Lewis rat assessed as inhibition of LPS-induced neutrophil lung infiltration at 30 umol/kg, po administered 30 mins before LPS challenge relative to vehicle-treated control; format: functional, organism-based; in short: as §2
[23] = target: Albumin (Homo sapiens, UniProt P02768); test: Binding affinity to human serum albumin; format: ADME; conditions: isolated protein
Albumin, sequence (P02768 whole entry): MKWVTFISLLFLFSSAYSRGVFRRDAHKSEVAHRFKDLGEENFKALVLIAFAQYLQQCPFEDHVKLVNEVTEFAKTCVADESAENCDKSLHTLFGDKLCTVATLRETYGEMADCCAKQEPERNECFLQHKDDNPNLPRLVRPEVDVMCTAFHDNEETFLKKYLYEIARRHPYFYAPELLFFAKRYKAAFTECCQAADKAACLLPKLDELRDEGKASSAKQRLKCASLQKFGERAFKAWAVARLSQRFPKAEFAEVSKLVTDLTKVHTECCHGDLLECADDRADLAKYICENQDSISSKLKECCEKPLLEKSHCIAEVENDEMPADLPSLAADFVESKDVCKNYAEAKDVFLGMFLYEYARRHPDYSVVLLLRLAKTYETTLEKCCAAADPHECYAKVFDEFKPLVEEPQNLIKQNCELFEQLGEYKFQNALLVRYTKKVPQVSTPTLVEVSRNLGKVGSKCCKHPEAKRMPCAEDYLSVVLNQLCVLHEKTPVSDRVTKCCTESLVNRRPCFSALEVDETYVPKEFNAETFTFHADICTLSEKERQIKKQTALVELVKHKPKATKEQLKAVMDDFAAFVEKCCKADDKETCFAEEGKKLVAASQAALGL

Voltage-gated inwardly rectifying potassium channel KCNH2, sequence (Q12809 whole entry): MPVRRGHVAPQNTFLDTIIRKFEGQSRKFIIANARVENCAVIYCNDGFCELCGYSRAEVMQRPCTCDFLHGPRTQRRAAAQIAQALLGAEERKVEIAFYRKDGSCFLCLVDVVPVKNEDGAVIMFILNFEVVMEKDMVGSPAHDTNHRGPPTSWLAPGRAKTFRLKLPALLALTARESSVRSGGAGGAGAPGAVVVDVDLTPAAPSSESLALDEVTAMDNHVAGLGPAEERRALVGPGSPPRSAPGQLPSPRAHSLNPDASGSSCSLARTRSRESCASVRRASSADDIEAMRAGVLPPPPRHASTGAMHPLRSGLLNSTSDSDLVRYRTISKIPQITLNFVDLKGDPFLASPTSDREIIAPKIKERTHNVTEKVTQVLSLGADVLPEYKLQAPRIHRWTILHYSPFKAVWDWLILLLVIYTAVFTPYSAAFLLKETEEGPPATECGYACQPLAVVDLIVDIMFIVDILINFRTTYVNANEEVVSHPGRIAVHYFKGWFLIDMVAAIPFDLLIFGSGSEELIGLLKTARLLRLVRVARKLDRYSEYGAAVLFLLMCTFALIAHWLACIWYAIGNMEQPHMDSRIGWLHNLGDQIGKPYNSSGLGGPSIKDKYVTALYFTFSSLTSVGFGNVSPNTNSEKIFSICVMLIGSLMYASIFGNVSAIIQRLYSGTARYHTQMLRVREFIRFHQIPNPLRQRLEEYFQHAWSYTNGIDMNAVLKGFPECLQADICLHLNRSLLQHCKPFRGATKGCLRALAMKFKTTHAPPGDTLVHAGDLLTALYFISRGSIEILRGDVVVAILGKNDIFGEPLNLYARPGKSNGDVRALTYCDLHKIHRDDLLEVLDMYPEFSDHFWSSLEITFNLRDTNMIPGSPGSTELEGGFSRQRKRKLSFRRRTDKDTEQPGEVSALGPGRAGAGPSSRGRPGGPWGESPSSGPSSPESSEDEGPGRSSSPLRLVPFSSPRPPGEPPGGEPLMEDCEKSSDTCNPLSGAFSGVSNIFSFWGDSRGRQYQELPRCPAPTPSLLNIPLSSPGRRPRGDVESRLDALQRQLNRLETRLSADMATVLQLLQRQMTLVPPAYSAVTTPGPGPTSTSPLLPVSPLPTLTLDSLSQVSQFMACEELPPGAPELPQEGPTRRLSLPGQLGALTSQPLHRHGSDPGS
Cytochrome P450 2D6, sequence (P10635 whole entry): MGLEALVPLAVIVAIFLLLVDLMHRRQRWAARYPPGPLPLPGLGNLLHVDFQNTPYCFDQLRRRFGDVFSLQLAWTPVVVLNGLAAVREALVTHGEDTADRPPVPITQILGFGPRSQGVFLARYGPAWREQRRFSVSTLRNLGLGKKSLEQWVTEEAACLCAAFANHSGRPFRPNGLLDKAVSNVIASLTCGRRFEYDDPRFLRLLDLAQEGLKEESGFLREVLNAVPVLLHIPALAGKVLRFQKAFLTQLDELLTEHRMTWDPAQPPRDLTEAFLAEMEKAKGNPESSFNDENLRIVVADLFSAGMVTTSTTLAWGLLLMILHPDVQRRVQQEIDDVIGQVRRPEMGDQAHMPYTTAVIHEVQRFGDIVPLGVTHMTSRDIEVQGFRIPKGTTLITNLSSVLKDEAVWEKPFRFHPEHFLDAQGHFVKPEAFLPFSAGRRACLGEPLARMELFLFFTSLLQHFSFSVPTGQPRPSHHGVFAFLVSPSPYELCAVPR
Cytochrome P450 2C9, sequence (P11712 whole entry): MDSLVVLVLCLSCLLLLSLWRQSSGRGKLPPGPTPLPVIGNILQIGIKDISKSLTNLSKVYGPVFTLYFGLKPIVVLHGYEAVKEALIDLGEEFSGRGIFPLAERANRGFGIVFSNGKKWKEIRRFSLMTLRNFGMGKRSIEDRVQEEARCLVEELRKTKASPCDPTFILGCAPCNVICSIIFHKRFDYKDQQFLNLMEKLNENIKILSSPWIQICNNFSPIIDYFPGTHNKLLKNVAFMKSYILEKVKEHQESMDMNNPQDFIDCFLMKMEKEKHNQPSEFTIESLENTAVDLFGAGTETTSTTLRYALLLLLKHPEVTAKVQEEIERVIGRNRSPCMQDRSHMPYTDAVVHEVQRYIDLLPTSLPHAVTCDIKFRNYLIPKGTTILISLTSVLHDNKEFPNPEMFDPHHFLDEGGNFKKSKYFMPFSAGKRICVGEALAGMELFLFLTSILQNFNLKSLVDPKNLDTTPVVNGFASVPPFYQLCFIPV
Cytochrome P450 3A4, sequence (P08684 whole entry): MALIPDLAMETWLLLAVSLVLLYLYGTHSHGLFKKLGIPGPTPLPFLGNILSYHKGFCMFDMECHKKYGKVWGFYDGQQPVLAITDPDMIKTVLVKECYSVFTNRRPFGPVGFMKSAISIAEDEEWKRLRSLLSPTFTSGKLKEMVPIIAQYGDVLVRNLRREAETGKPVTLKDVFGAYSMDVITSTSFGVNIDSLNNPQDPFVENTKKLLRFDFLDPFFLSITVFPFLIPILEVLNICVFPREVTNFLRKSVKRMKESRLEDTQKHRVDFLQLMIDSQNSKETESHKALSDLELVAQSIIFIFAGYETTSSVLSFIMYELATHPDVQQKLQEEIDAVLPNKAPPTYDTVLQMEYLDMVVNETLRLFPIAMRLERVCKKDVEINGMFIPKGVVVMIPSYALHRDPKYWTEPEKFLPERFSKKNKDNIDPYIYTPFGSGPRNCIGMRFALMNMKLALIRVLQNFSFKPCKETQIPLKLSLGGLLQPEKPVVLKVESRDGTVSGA

Row | IC50 [1] | IC50 [5] | IC50 [6] | SMILES | also measured
1 | 398 nM |  |  | Cc1cc2c(-c3ccc(S(=O)(=O)NC4CCS(=O)(=O)CC4)cc3)ccnc2[nH]1 | 
2 | 1000 nM | 200 nM | 10 nM | Cc1cc2c(-c3ccc(S(=O)(=O)NCC(C)(C)O)cc3)ccnc2[nH]1 | bioavailability [2]: 32%; half-life [3]: 36 min; clearance [4]: 70 mL/min/kg
3 | 1260 nM | 50.1 nM | 15.8 nM | O=S1(=O)CCC(NS(=O)(=O)c2ccc(-c3ccnc4[nH]c(Cn5ccnn5)cc34)cc2)CC1 | 
4 | 1000 nM | 79.4 nM | 79.4 nM | Cc1cc2c(-c3ccc(S(=O)(=O)NC4CCS(=O)(=O)CC4)cn3)ccnc2[nH]1 | 
5 | 1000 nM | 794 nM | 20 nM | CC(C)(C)c1cc2c(-c3ccc(S(=O)(=O)NCCO)cc3)ccnc2[nH]1 | 
6 | 2510 nM | 200 nM | 15.8 nM | O=S(=O)(NCCO)c1ccc(-c2ccnc3[nH]c(C(F)(F)F)cc23)cc1 | 
7 | 251 nM | 6.31 nM | 6.31 nM | CC(C)c1cc2c(-c3ccc(S(=O)(=O)NC4CCS(=O)(=O)CC4)cc3)ccnc2[nH]1 | 
8 | 631 nM | 31.6 nM | 15.8 nM | O=S1(=O)CCC(NS(=O)(=O)c2ccc(-c3ccnc4[nH]c(C5CCNCC5)cc34)cc2)CC1 | 
9 | 1000 nM | 316 nM | 6.31 nM | CC(C)(O)CNS(=O)(=O)c1ccc(-c2ccnc3[nH]c(C4CC4)cc23)cc1 | bioavailability [2]: 100%; half-life [3]: 42 min; clearance [4]: 14 mL/min/kg
10 | 398 nM | 7.94 nM | 12.6 nM | Cc1cc2c(-c3ccc(S(=O)(=O)NC4CCS(=O)(=O)CC4)nc3)ccnc2[nH]1 | 
11 | 398 nM | 6.31 nM | 5.01 nM | CCc1cc2c(-c3ccc(S(=O)(=O)NC4CCS(=O)(=O)CC4)cc3)ccnc2[nH]1 | 
12 | 1260 nM | 200 nM | 7.94 nM | O=S(=O)(NCCO)c1ccc(-c2ccnc3[nH]c(C4CC4)cc23)cc1 | ED50 [7]: 28.2 µmol/kg; inhibition [7]: Dose-dependent effect; fraction unbound [8]: 0.066; solubility [9]: 64 µM (≈ 22.9 µg/mL); CLH [10]: < 1 mL/min/g; IC50 [11]: > 50100 nM; fraction unbound [12]: 0.024; IC50 [13]: > 10000 nM; CLH [14]: < 1 mL/min/g; IC50 [15]: > 10000 nM; IC50 [16]: 7000 nM; IC50 [17]: > 10000 nM; Vd [18]: 0.6 L/kg; bioavailability [2]: 49%; half-life [3]: 36 min; clearance [4]: 13 mL/min/kg; IC50 [19]: 200 nM; IC50 [20]: 6310 nM; fraction unbound [21]: 0.07; inhibition [22]: Active
13 | 3160 nM | 158 nM | 794 nM | Cc1cc2c(-c3ncc(S(=O)(=O)NC4CCS(=O)(=O)CC4)cn3)ccnc2[nH]1 | 
14 | 631 nM | 25.1 nM | 7.94 nM | CC(C)(C)c1cc2c(-c3ccc(S(=O)(=O)NC4CCS(=O)(=O)CC4)cc3)ccnc2[nH]1 | 
15 | 501 nM | 251 nM | 7.94 nM | C[C@@H](CO)NS(=O)(=O)c1ccc(-c2ccnc3[nH]c(C4CC4)cc23)cc1 | bioavailability [2]: 29%; half-life [3]: 54 min; clearance [4]: 15 mL/min/kg
16 | 2510 nM |  |  | Cc1cc2c(-c3ccc(S(=O)(=O)NCCO)cc3)ccnc2[nH]1 | 
17 | 1260 nM | 316 nM | 20 nM | C[C@@H](CO)NS(=O)(=O)c1ccc(-c2ccnc3[nH]c(C(F)(F)F)cc23)cc1 | bioavailability [2]: 83%; half-life [3]: 192 min; clearance [4]: 7 mL/min/kg
18 | 3160 nM |  |  | Cc1cc2c(-c3ccc(S(=O)(=O)N(C)CCO)cc3)ccnc2[nH]1 | Activity [23]: 91%; IC50 [19]: 794 nM
19 | 1580 nM | 398 nM | 7.94 nM | CC(C)c1cc2c(-c3ccc(S(=O)(=O)NCCO)cc3)ccnc2[nH]1 | Vd [18]: 0.8 L/kg; bioavailability [2]: 18%; half-life [3]: 27 min; clearance [4]: 39 mL/min/kg
20 | 251 nM | 6.31 nM | 3.98 nM | O=S1(=O)CCC(NS(=O)(=O)c2ccc(-c3ccnc4[nH]c(C5CC5)cc34)cc2)CC1 | 
21 | 1260 nM | 100 nM | 20 nM | CN(C)Cc1cc2c(-c3ccc(S(=O)(=O)NC4CCS(=O)(=O)CC4)cc3)ccnc2[nH]1 | 

From ChEMBL document CHEMBL2163232, “4-Phenyl-7-azaindoles as potent, selective and bioavailable IKK2 inhibitors demonstrating good in vivo efficacy” (Bioorg Med Chem Lett, 2012)
